From ChEMBL document CHEMBL1275408, “A chemical genomic screen in Saccharomyces cerevisiae reveals a role for diphthamidation of translation elongation factor 2 in inhibition of protein synthesis by sordarin” (2008)
The source made the active and inactive calls. The calls are words filed in the database; no cut-off is given here.

Tests used:
[1] = system: Saccharomyces cerevisiae; assay: Antifungal activity against Saccharomyces cerevisiae BY4741 harboring CTF3 YLR381W mutant gene by spectrophotometry; format: functional
Summary of the method: (§1)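 Screen of BY4741 KanMX4 deletion strains pre-grown 3 days at 28°C in YPD with G418 (150 mg/liter), then pinned into liquid SC containing GM193663. The sensitivity screen used 2 ng/ml; the resistance screen used 62.5 ng/ml, with validation at 62.5, 125 and 500 ng/ml. OD595 was read every 24 h over 5 days at 28°C. Growth was scored relative to wild type and to drug-free controls. Retests were at least in duplicate.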

[2] = system: Saccharomyces cerevisiae; assay: Antifungal activity against Saccharomyces cerevisiae BY4741 harboring MHP1 YJL042W mutant gene by spectrophotometry; format: functional; summary of the method: as §1
[3] = system: Saccharomyces cerevisiae; assay: Antifungal activity against Saccharomyces cerevisiae BY4741 harboring FYV1 YDR024W mutant gene by spectrophotometry; format: functional; summary of the method: as §1
[4] = system: Saccharomyces cerevisiae; assay: Antifungal activity against Saccharomyces cerevisiae BY4741 harboring UBX3 YDL091C mutant gene by spectrophotometry; format: functional
Summary of the method: (§2)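 Haploid MATa BY4741 KanMX4 deletion strains pinned from frozen stocks into YPD + G418 (150 mg/liter), grown 3 days at 28°C to confluence, then pin-replicated into SC liquid with no drug or sordarin derivative GM193663 (2 ng/ml sensitivity; 62.5 ng/ml resistance). 28°C, OD595 read every 24 h for 5 days; growth scored relative to wild type on same plate and to untreated mutant.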

[5] = system: Saccharomyces cerevisiae; assay: Antifungal activity against Saccharomyces cerevisiae BY4741 harboring YLR125W mutation in unknown gene by spectrophotometry; format: functional
Summary of the method: (§3)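 Deletion strains from the nonessential haploid MATa BY4741 collection (KanMX4 replacement) were grown in YPD with G418 at 28°C for 3 days, then pinned into liquid SC with or without sordarin derivative GM193663 (2 ng/ml for sensitivity, 62.5 ng/ml for resistance). Cultures were kept at 28°C and read at OD595 every 24 h for 5 days. Growth was scored against wild type on the same plate and against the drug-free control. Hits were retested at least in duplicate.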

[6] = system: Saccharomyces cerevisiae; assay: Antifungal activity against Saccharomyces cerevisiae BY4741 harboring RAM1 YDL090C mutant gene by spectrophotometry; format: functional; summary of the method: as §2
[7] = system: Saccharomyces cerevisiae; assay: Antifungal activity against Saccharomyces cerevisiae BY4741 harboring SEM1 YDR363W-A mutant gene by spectrophotometry; format: functional; summary of the method: as §2
[8] = system: Saccharomyces cerevisiae; assay: Antifungal activity against Saccharomyces cerevisiae BY4741 harboring YDL063C mutation in unknown gene by spectrophotometry; format: functional; summary of the method: as §2
[9] = system: Saccharomyces cerevisiae; assay: Antifungal activity against Saccharomyces cerevisiae BY4741 harboring DPH1 YIL103W mutant gene by spectrophotometry; format: functional; summary of the method: as §1
[10] = system: Saccharomyces cerevisiae; assay: Antifungal activity against Saccharomyces cerevisiae BY4741 harboring deletion mutation in dph1 gene at 100 ng/ml by plate assay; format: functional, organism-based
Summary of the method: (§4)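 Spot test on solid SC glucose plates with or without 100 ng/ml sordarin. Drops of 10^5 cells plus 10-fold serial dilutions of each dph deletion strain were spotted alongside the parental strain. Plates were incubated at 28°C for 6 days and imaged every 24 h.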

[11] = system: Saccharomyces cerevisiae; assay: Antifungal activity against Saccharomyces cerevisiae BY4741 harboring deletion mutation in dph2 gene at 100 ng/ml by plate assay; format: functional, organism-based; summary of the method: as §4
[12] = system: Saccharomyces cerevisiae; assay: Antifungal activity against Saccharomyces cerevisiae BY4741 harboring YDR008C mutation by spectrophotometry; format: functional; summary of the method: as §2
[13] = system: Saccharomyces cerevisiae; assay: Antifungal activity against Saccharomyces cerevisiae BY4741 harboring MRP21 YBL090W mutant gene by spectrophotometry; format: functional; summary of the method: as §1
[14] = system: Saccharomyces cerevisiae; assay: Antifungal activity against Saccharomyces cerevisiae BY4741 harboring DPH2 YKL191W mutant gene by spectrophotometry; format: functional; summary of the method: as §1
[15] = system: Saccharomyces cerevisiae; assay: Antifungal activity against Saccharomyces cerevisiae BY4741 harboring RMD9 YGL107C mutant gene by spectrophotometry; format: functional; summary of the method: as §2
[16] = system: Saccharomyces cerevisiae; assay: Antifungal activity against Saccharomyces cerevisiae BY4741 harboring deletion mutation in dph3 gene at 100 ng/ml by plate assay; format: functional, organism-based; summary of the method: as §4
[17] = system: Saccharomyces cerevisiae; assay: Antifungal activity against Saccharomyces cerevisiae BY4741 harboring DJP1 YIR004W mutant gene by spectrophotometry; format: functional; summary of the method: as §1
[18] = system: Saccharomyces cerevisiae; assay: Antifungal activity against Saccharomyces cerevisiae BY4741 harboring GGC1 YDL198C mutant gene by spectrophotometry; format: functional; summary of the method: as §1
[19] = system: Saccharomyces cerevisiae; assay: Antifungal activity against Saccharomyces cerevisiae BY4741 harboring HMI1 YOL095C mutant gene by spectrophotometry; format: functional; summary of the method: as §1
[20] = system: Saccharomyces cerevisiae; assay: Antifungal activity against Saccharomyces cerevisiae BY4741 harboring YDR042C mutation in unknown gene by spectrophotometry; format: functional; summary of the method: as §3
[21] = system: Saccharomyces cerevisiae; assay: Antifungal activity against Saccharomyces cerevisiae BY4741 harboring YLR143W mutation in unknown gene by spectrophotometry; format: functional; summary of the method: as §3
[22] = system: Saccharomyces cerevisiae; assay: Antifungal activity against Saccharomyces cerevisiae BY4741 harboring COQ1 YBR003W mutant gene by spectrophotometry; format: functional; summary of the method: as §1
[23] = system: Saccharomyces cerevisiae; assay: Antifungal activity against Saccharomyces cerevisiae BY4741 harboring NAT3 YPR131C mutant gene by spectrophotometry; format: functional; summary of the method: as §2
[24] = system: Saccharomyces cerevisiae; assay: Antifungal activity against Saccharomyces cerevisiae BY4741 harboring deletion mutation in dph5 gene at 100 ng/ml by plate assay; format: functional, organism-based; summary of the method: as §4
[25] = system: Saccharomyces cerevisiae; assay: Antifungal activity against Saccharomyces cerevisiae BY4741 harboring NOT5 YPR072W mutant gene assessed as reduction in fungal growth at 2 ng/ml by spectrophotometry; format: functional, organism-based
Summary of the method: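 Deletion strains (BY4741 background) pre-grown 3 days at 28°C in YPD + G418 (150 mg/liter), then pin-replicated into SC liquid containing 2 ng/ml GM193663 or no drug. 28°C, OD595 every 24 h over 5 days; growth scored against wild type on same plate and against drug-free mutant control; hits retested at least in duplicate at 2 ng/ml.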

[26] = system: Saccharomyces cerevisiae; assay: Antifungal activity against Saccharomyces cerevisiae BY4741 harboring ARN1 YHL040C mutant gene by spectrophotometry; format: functional; summary of the method: as §1
[27] = system: Saccharomyces cerevisiae; assay: Antifungal activity against Saccharomyces cerevisiae BY4741 harboring SHE2 YKL130C mutant gene by spectrophotometry; format: functional; summary of the method: as §2
[28] = system: Saccharomyces cerevisiae; assay: Antifungal activity against Saccharomyces cerevisiae BY4741 harboring RPS11A YDR025W mutant gene by spectrophotometry; format: functional; summary of the method: as §2
[29] = system: Saccharomyces cerevisiae; assay: Antifungal activity against Saccharomyces cerevisiae BY4741 harboring IBD2 YNL164C mutant gene by spectrophotometry; format: functional; summary of the method: as §1
[30] = system: Saccharomyces cerevisiae; assay: Antifungal activity against Saccharomyces cerevisiae BY4741 harboring MRH1 YDR033W mutant gene by spectrophotometry; format: functional; summary of the method: as §1
[31] = system: Saccharomyces cerevisiae; assay: Antifungal activity against Saccharomyces cerevisiae BY4741 harboring MRPL24 YMR193W mutant gene by spectrophotometry; format: functional; summary of the method: as §2
[32] = system: Saccharomyces cerevisiae; assay: Antifungal activity against Saccharomyces cerevisiae BY4741 harboring SCS22 YBL091C-A mutant gene by spectrophotometry; format: functional; summary of the method: as §2
[33] = system: Saccharomyces cerevisiae; assay: Antifungal activity against Saccharomyces cerevisiae BY4741 harboring RPS4A YJR145C mutant gene by spectrophotometry; format: functional; summary of the method: as §2
[34] = system: Saccharomyces cerevisiae; assay: Antifungal activity against Saccharomyces cerevisiae BY4741 harboring ADE4 YMR300C mutant gene by spectrophotometry; format: functional; summary of the method: as §1
[35] = system: Saccharomyces cerevisiae; assay: Antifungal activity against Saccharomyces cerevisiae BY4741 harboring JJJ3/DPH4 YJR097W mutant gene by spectrophotometry; format: functional; summary of the method: as §1
[36] = system: Saccharomyces cerevisiae; assay: Antifungal activity against Saccharomyces cerevisiae BY4741 harboring THI20 YOL055C mutant gene by spectrophotometry; format: functional; summary of the method: as §2

## CO[C@H]1[C@@H](O)[C@H](O)[C@H](OC[C@@]23C[C@@H]4[C@H](C)CC[C@H]4[C@@]4(C=O)CC2C=C(C(C)C)[C@@]34C(=O)O)O[C@@H]1C [SORDARIN]
[1]
  MIC: > 0.125 µg/mL
[2]
  MIC: > 0.125 µg/mL
[3]
  MIC: > 0.5 µg/mL
[4]
  MIC: > 0.5 µg/mL
[5]
  MIC: > 0.125 µg/mL
[6]
  MIC: > 0.5 µg/mL
[7]
  MIC: > 0.125 µg/mL
[8]
  MIC: > 0.125 µg/mL
[9]
  MIC: > 0.5 µg/mL
[10]
  MIC: inactive
[11]
  MIC: inactive
[12]
  MIC: > 0.5 µg/mL
[13]
  MIC: > 0.5 µg/mL
[14]
  MIC: > 0.5 µg/mL
[15]
  MIC: > 0.125 µg/mL
[16]
  MIC: inactive
[17]
  MIC: > 0.5 µg/mL
[18]
  MIC: > 0.5 µg/mL
[19]
  MIC: > 0.125 µg/mL
[20]
  MIC: > 0.125 µg/mL
[21]
  MIC: > 0.5 µg/mL
[22]
  MIC: > 0.5 µg/mL
[23]
  MIC: > 0.0625 µg/mL
[24]
  MIC: inactive
[25]
  Activity: Active
[26]
  MIC: > 0.5 µg/mL
[27]
  MIC: > 0.125 µg/mL
[28]
  MIC: > 0.0625 µg/mL
[29]
  MIC: > 0.5 µg/mL
[30]
  MIC: > 0.125 µg/mL
[31]
  MIC: > 0.125 µg/mL
[32]
  MIC: > 0.5 µg/mL
[33]
  MIC: > 0.0625 µg/mL
[34]
  MIC: > 0.5 µg/mL
[35]
  MIC: > 0.125 µg/mL
[36]
  MIC: > 0.5 µg/mL
